Measured values from different studies.
Lines come from different studies, so protocols differ.
Target: 3-phosphoinositide-dependent protein kinase 1 (PDPK1, Homo sapiens, UniProt O15530)
Sequence (O15530 1-556, as in one of the studies): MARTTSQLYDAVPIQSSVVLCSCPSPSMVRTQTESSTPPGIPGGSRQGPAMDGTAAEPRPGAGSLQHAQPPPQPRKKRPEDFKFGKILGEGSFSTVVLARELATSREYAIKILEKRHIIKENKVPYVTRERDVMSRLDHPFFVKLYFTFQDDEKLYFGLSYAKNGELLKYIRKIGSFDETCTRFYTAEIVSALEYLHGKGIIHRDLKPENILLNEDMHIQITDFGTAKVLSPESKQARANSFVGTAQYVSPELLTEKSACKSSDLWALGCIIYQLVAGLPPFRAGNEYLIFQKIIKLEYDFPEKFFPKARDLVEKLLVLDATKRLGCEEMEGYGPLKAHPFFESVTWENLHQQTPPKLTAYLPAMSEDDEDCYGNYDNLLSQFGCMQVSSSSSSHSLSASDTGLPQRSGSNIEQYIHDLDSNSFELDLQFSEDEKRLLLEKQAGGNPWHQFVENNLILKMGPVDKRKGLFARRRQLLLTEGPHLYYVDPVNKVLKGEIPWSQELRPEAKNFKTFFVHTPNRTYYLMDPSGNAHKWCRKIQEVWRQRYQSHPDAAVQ

COc1ncc2cc3ccccc3nc2c1C#N
remaining binding (cell-free assay, competition with immobilised ligand; 5 µM): 88%

CCN(CC)Cc1cc(Nc2ccnc3cc(Cl)ccc23)ccc1O
remaining binding (cell-free assay, competition with immobilised ligand; 10 µM): 93%

C[C@@]1(Cc2ccc(C#N)cc2)C(=O)N(c2cc(Cl)cc(Cl)c2)c2ncc(C(=O)NC3(c4nc(C5CCC5)no4)CC3)n21
remaining binding (cell-free assay, competition with immobilised ligand; 1 µM): 100%

O=C(NCCCN1CCOCC1)c1ccc(Nc2ncc(Cl)c(-c3ccc(Cl)s3)n2)cc1
remaining binding (binding, competition with immobilised ligand; 1 µM): 100%

Cc1c(-c2ccccc2)oc2c(C(=O)OCCN3CCCCC3)cccc2c1=O
remaining binding (cell-free assay, competition with immobilised ligand; 0.1 µM): 100%

Cc1nc(Cc2cccc(C(F)(F)F)c2)sc1-c1ccc(C(N)=O)nc1
remaining binding (cell-free assay, competition with immobilised ligand; 1 µM): 82%

Cc1cnc(Nc2ccc(C(=O)N3CCC(N4CCCC4)CC3)cc2)nc1-c1cc2ccccc2s1
remaining binding (binding, competition with immobilised ligand; 1 µM): 72%

CNC(=O)c1cc(Oc2ccc(NC(=O)Nc3ccc(Cl)c(C(F)(F)F)c3)cc2)ccn1
remaining binding (cell-free assay, competition with immobilised ligand; 10 µM): 85%

CCCCN(CCCC)C(=O)CN1C[C@@H](c2cc(OC)c3c(c2)OCO3)[C@H](C(=O)O)[C@H]1CC(C)(C)CCC
remaining binding (cell-free assay, competition with immobilised ligand; 1 µM): 77.3%

CN1CC[C@H](c2c(O)cc(O)c3c(=O)cc(-c4ccccc4Cl)oc23)[C@H](O)C1
remaining binding (cell-free assay, competition with immobilised ligand; 0.1 µM): 100%

Cc1c(C(=O)O)cc(-c2ccc(C3CCNCC3)cc2)c2ccc(-c3ccc(C(F)(F)F)cc3)cc12
remaining binding (binding, competition with immobilised ligand; 1 µM): 100%

COc1cnc(Nc2cccc(S(N)(=O)=O)c2)nc1N1CCN(c2ccccc2)CC1
remaining binding (binding, competition with immobilised ligand; 1 µM): 100%

C=CC(=O)N1CCC(C(=O)NCC(=O)N2CCN(c3nc(-c4cnc(N)nc4C(F)F)nc(N4CCOCC4)n3)CC2)CC1
remaining binding (binding, competition with immobilised ligand; 1 µM): 93%

COc1cnc(Nc2cccc(S(N)(=O)=O)c2)nc1N1CCN(c2ccccc2)C(=O)C1
remaining binding (binding, competition with immobilised ligand; 1 µM): 100%

Cn1cc(Cl)c2c(Oc3c(F)cc(Nc4cc(Cl)nc(N)n4)cc3F)ccnc21
remaining binding (cell-free assay, competition with immobilised ligand; 0.1 µM): 61%

CCN(CC)CCNC(=O)c1c(C)[nH]c(/C=C2\C(=O)Nc3ccc(F)cc32)c1C
remaining binding (cell-free assay, competition with immobilised ligand; 0.1 µM): 100%

CN(CCCC(F)(F)F)c1nccc(-c2cnn3ncccc23)n1
remaining binding (binding; 1 µM): 100%

Nc1ncc2c(n1)-c1c([nH]c3ccc(C#CC4CC4)cc13)CCCC2
remaining binding (binding, competition with immobilised ligand; 1 µM): 91%

CN(C)C(=O)Cn1cc(-c2nc([C@@](C)(c3ccc(-c4cnc(N)nc4)cc3)C3CC3)no2)cn1
remaining binding (cell-free assay, competition with immobilised ligand; 1 µM): 99%

C[C@@H]1CCN(c2nccc(-c3cnn4ncccc34)n2)C1
remaining binding (binding; 1 µM): 89%

C[C@@H]1CN(c2ccc3ncc(-c4ccc5[nH]nc(C6CC6)c5c4)n3n2)C[C@H](C)O1
remaining binding (binding, competition with immobilised ligand; 50 nM): 100%

c1cncc(-c2cccc(Nc3nccc(NC4CCCCC4)n3)c2)c1
remaining binding (binding, competition with immobilised ligand; 10 µM): 100%

CN(C)c1nccc(-c2cnc3ncccn23)n1
remaining binding (binding; 1 µM): 100%

Cc1ccc(NC(=O)c2ccc(CN3CCN(C)CC3)cc2)cc1Nc1nccc(-c2cccnc2)n1
remaining binding (cell-free assay, competition with immobilised ligand; 10 µM): 100%

N[C@H]1CCN(c2nccc(-c3cnn4ncccc34)n2)C1
remaining binding (binding; 1 µM): 97%

Cc1nc(Nc2ncc(C(=O)Nc3c(C)cccc3Cl)s2)cc(N2CCN(CCO)CC2)n1
remaining binding (cell-free assay, competition with immobilised ligand; 10 µM): 100%

CN(C)c1ncc(F)c(-c2cnn3ncccc23)n1
remaining binding (binding; 1 µM): 99%

O=C(c1ccc(Nc2ncc(Cl)c(-c3ccc(Cl)s3)n2)cc1)N1CCC(N2CCCC2)CC1
remaining binding (binding, competition with immobilised ligand; 1 µM): 82%

O=C(Nc1c[nH]nc1C(=O)NC1CCNCC1)c1cc(F)cc(F)c1
remaining binding (binding, competition with immobilised ligand; 1 µM): 90%

COc1ccc2c(c1)O[C@@H](c1ccc(OC)c(OC)c1)C[C@H]2NC(=O)C1(c2ccc3c(c2)OC(F)(F)O3)CC1
remaining binding (cell-free assay, competition with immobilised ligand; 1 µM): 100%

c1cnn2ncc(-c3ccnc(N4CCC45COC5)n3)c2c1
remaining binding (binding; 1 µM): 98%

CS(=O)(=O)CCNCc1ccc(-c2ccc3ncnc(Nc4ccc(OCc5cccc(F)c5)c(Cl)c4)c3c2)o1
remaining binding (cell-free assay, competition with immobilised ligand; 10 µM): 100%

O=C(Nc1cccnn1)N1CC(C/C=C/c2cncc(Oc3ccc(C(F)(F)F)cn3)n2)C1
remaining binding (cell-free assay, competition with immobilised ligand; 1 µM): 97%
